Broadly, the IC50 is the concentration at which inhibition is half-maximal.

In ChEMBL document CHEMBL4261550, “Triazolopyrimidines identified as reversible myeloperoxidase inhibitors” (Medchemcomm, 2017) one finds IC50 and Activity data, which are given here for two compounds.

Calls of active or inactive are those of the source. The rule behind the calls is not given here.

For one assay, the target named is Lactoperoxidase (Homo sapiens, UniProt P22079). Nature of the assay: Inhibition of recombinant human LPO isoform-1 (26 to 712 residues) expressed in baculovirus infected insect cells assessed as reduction in H2O2-catalyzed 3,5-iodo tyrosine formation using 3-iodotyrosine and potassium iodide preincubated for 10 mins followed by 3,5-iodo tyrosine/potassium iodide/H2O2 addition and measured after 15 mins. Put shortly: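 LPO isoform 1 residues 26–712, baculovirus/T. ni expressed, purified by cation exchange, hydrophobic interaction and size exclusion; 2.0 nM in 100 mM KPi pH 7.4, 10 min rt preincubation with inhibitor; then 400 μM KI/240 μM 3-iodotyrosine mix and 20 μM H2O2 (added solutions); 3,5-iodotyrosine formation monitored.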
Sequence of Lactoperoxidase (P22079 whole entry, the tested form may be a part, canonical isoform): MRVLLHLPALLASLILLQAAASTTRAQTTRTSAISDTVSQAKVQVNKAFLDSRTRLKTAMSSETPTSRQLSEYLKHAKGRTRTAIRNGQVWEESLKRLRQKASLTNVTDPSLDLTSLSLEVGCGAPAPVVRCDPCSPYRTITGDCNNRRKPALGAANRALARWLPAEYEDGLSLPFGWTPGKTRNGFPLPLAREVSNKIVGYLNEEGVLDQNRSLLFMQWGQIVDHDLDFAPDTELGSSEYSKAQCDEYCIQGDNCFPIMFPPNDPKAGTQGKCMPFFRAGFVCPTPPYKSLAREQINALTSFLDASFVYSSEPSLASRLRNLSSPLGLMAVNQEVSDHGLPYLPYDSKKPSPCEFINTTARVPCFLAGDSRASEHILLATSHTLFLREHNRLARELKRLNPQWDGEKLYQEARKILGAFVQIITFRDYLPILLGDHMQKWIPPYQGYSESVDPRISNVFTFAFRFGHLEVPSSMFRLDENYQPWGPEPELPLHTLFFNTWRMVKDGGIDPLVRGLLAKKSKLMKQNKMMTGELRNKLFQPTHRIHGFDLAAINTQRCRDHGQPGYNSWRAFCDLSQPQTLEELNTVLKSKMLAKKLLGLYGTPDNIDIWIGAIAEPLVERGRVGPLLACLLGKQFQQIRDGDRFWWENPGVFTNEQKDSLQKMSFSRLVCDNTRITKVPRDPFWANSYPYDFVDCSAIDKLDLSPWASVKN

In the next assay the target is T1, Eosinophil peroxidase (Homo sapiens, UniProt P11678).
T1 sequence (P11678 whole entry): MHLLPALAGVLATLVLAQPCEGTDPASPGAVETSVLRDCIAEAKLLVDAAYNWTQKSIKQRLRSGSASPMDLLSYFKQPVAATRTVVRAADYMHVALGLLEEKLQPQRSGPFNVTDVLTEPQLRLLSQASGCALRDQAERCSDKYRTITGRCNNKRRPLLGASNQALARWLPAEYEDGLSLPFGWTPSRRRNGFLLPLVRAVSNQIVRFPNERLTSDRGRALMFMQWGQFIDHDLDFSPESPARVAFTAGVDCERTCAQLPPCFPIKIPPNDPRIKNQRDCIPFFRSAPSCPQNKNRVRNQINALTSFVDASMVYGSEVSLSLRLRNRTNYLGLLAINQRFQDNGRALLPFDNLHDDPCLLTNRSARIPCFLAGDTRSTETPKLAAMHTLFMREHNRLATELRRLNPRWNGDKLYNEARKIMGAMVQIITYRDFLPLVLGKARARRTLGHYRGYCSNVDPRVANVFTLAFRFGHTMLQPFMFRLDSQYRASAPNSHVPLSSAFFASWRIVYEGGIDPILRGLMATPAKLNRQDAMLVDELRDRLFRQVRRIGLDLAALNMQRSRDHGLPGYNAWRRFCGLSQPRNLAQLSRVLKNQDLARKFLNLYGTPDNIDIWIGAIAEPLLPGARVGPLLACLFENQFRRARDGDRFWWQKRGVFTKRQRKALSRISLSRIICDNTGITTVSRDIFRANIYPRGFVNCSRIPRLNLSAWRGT
The assay is described as follows: Inhibition of eosinophil peroxidase (unknown origin)assessed as reduction in H2O2-catalyzed 3-bromo tyrosine formation using tyrosine and potassium bromide preincubated for 10 mins followed by tyrosine/potassium bromide/H2O2 addition and measured after 15 mins by RP-UPLC analysis. The procedure, abridged:
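Commercial EPX, purity ≥98%, 0.6 μM, in 100 mM KPi pH 7.4, preincubated with inhibitor 10 min at rt; then 400 μM tyrosine/1200 μM KBr mix, followed by 20 μM H2O2 (added solutions); 3-bromotyrosine quantified by reversed-phase LC, column 60 °C, MeOH/TFA gradient.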

The target of another assay is T2, Myeloperoxidase (Homo sapiens, UniProt P05164).
T2 sequence (P05164 whole entry): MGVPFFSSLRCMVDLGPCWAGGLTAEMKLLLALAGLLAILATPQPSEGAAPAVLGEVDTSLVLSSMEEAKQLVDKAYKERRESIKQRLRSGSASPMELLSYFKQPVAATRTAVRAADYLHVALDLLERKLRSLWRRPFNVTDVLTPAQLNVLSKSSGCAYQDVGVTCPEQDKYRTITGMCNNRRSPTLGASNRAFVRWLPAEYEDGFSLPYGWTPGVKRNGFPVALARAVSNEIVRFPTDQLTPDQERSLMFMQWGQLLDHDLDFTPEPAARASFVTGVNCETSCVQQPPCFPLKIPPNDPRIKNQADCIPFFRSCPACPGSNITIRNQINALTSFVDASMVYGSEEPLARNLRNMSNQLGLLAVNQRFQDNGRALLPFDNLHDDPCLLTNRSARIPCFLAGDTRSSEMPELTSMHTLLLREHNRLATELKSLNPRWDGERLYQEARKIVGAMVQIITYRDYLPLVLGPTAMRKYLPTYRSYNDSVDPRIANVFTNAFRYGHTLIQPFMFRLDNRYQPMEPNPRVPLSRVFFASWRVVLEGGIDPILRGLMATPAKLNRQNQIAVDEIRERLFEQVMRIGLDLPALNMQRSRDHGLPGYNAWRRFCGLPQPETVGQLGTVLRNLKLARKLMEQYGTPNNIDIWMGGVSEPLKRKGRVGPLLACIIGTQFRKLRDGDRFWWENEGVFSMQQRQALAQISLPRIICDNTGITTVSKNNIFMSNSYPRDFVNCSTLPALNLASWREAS
Nature of the assay: Inhibition of MPO in human neutrophils assessed as reduction in PMA-stimulated HOCl production incubated for 3 mins and measured for 25 mins by luminol reagent based luminescence assay. The procedure, abridged: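 Neutrophils from healthy donors isolated by dextran sedimentation then Ficoll-Paque, resuspended in HBSS; 1.106 cells/mL stimulated with 100 nM PMA; inhibitor 22 μM down to 1 nM (1:3, 10 doses) in 10% ethanol/50% PEG/40% water, 3 min at rt; luminol 100 μM final, read 25 min at 37 °C; rate taken from initial linear region.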

Assay [1] has as its target T3, Myeloperoxidase (Homo sapiens) (UniProt P05164).
T3 sequence (whole entry): T2 sequence (P05164 whole entry)
Nature of the assay: Substrate activity at human MPO assessed as reversion of enzyme to resting state at 40 uM in presence of H2O2 by stopped flow assay. Put shortly:
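Stopped-flow at 25 °C: syringe 1 with 2 μM MPO and 5 μM H2O2 in phosphate buffer, syringe 2 with inhibitor and 5 μM H2O2; equal volumes rapidly mixed, spectra acquired in PDA mode to follow several MPO species; representative of numerous replicates.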

With `Nc1nc(OCc2ccccc2)c2[nH]nnc2n1`, the IC50 at Lactoperoxidase was more than 30000 nM; on Eosinophil peroxidase, 15 nM; at Myeloperoxidase, 5000 nM. Moreover, in assay [1], the outcome was inactive.
For `Nc1ccc(Oc2cc(Cl)c(Cl)cc2Cl)cn1`, in that order: 13000 nM, 160 nM, 1700 nM and “Active”.
